Source: ChEMBL document CHEMBL1143670, “An adamantyl-substituted retinoid-derived molecule that inhibits cancer cell growth and angiogenesis by inducing apoptosis and binds to small heterodimer partner nuclear receptor: effects of modifying its carboxylate group on apoptosis, proliferation, and protein-tyrosine phosphatase activity” (J Med Chem, 2007)
Activity calls are given as the source filed them. The rule behind the calls is not given here.

Legend:
[1] = Growth inhibition of retinoid-resistant H292 cells at 1 uM relative to control; type: functional; details: Homo sapiens, NCI-H292
Procedure, shortened: (§1)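 Cells seeded at 2 × 10^3 per well for H292 and DU-145 (RPMI-1640, 10% FBS) or 4 × 10^3 for MDA-MB-231 (DMEM, 10% FBS), 37 °C, 6% CO2. After 24 h attachment, treated 72 h with compound in Me2SO (0.1% final); media and compound renewed at 48 h. Viable cells by MTS reduction; triplicates per concentration.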

KG-1 [2] = assay: Growth inhibition of retinoid-resistant KG1 cells at 5 uM after 48 hrs; type: functional; details: Homo sapiens, KG-1, 48 h
Procedure, shortened: (§2)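 KG-1 cells grown in RPMI-1640 with 5% heat-inactivated FBS and gentamycin, seeded in 3 mL medium plus 5% FBS, incubated overnight. Compound then added in Me2SO (0.1% final), cells incubated for the stated time, harvested and counted by hemocytometer.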

MDA-MB-231 [3] = assay: Growth inhibition of retinoid-resistant MDA-MB-231 cells at 1 uM relative to control; type: functional; details: Homo sapiens; procedure, shortened: as §1
KG-1 [4] = assay: Inhibition of cell proliferation in retinoid-resistant KG1 cells at 1 uM after 48 hrs relative to control; type: functional; details: Homo sapiens, KG-1, 48 h; procedure, shortened: as §2
[5] = Growth inhibition of retinoid-resistant H292 cells after 72 hrs; type: functional, cell-based; details: Homo sapiens, NCI-H292, 72 h; procedure, shortened: as §1
KG-1 [6] = assay: Induction of apoptosis in retinoid-resistant KG1 cells at 5 uM after 48 hrs; type: functional, Homo sapiens
Procedure, shortened: (§3)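 Apoptotic cells scored by acridine orange staining. KG-1, HL-60R or MDA-MB-231 cells seeded in medium with 5% FBS, incubated overnight, then exposed to compound in Me2SO (0.1% final) for the stated time.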

KG-1 [7] = assay: Induction of apoptosis in retinoid-resistant KG1 cells at 1 uM after 48 hrs; type: functional, Homo sapiens; procedure, shortened: as §3
MDA-MB-231 [8] = assay: Growth inhibition of retinoid-resistant MDA-MB-231 cells after 72 hrs; type: functional, cell-based; details: Homo sapiens, MDA-MB-231, 72 h; procedure, shortened: as §1
DU-145 [9] = assay: Growth inhibition of retinoid-resistant DU145 cells at 1 uM relative to control; type: functional; details: Homo sapiens; procedure, shortened: as §1
DU-145 [10] = assay: Growth inhibition of retinoid-resistant DU145 cells after 72 hrs; type: functional, cell-based; details: Homo sapiens, DU-145, 72 h; procedure, shortened: as §1
KG-1 [11] = assay: Inhibition of cell proliferation in retinoid-resistant KG1 cells after 48 hrs; type: functional, cell-based; details: Homo sapiens, KG-1, 48 h; procedure, shortened: as §2
[12] = Antiproliferative activity against HMVE cells; type: functional, cell-based; details: Homo sapiens
[13] = target: Receptor-type tyrosine-protein phosphatase C, CD45 (Homo sapiens) (UniProt P08575); assay: Inhibition of CD45 PTP at 10 uM relative to control by fluorescence spectrometry
[14] = Inhibition of HMVE cell proliferation at 0.5 uM relative to control; type: functional; details: Homo sapiens
[15] = target: T1, Nuclear receptor subfamily 0 group B member 2 (Homo sapiens) (UniProt Q15466); assay: Displacement of [5,5'-3H2]AHPN from recombinant human GST-SHP partner nuclear orphan receptor at 50 uM
T1 sequence (whole entry): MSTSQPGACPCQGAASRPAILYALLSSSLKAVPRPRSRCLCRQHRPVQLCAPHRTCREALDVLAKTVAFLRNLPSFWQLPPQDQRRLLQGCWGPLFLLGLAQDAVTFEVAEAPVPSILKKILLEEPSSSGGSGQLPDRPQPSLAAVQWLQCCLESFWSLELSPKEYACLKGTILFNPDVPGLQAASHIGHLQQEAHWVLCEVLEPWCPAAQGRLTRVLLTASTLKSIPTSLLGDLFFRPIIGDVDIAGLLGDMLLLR
Procedure, shortened: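 GST–human SHP fusion (150–500 ng) on glutathione-Sepharose beads preincubated on ice 45 min with unlabeled compound (50 µM final) in 0.4 mL binding buffer. [5,5′-3H2]AHPN (5 nM final) then added for 2 h at 4 °C. Beads washed, counted by scintillation directly or after elution with 50 mM NaHCO3/1% SDS.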

[16] = target: T2, Tyrosine-protein phosphatase non-receptor type 11 (Homo sapiens, UniProt Q06124); assay: Inhibition of SHP2 PTP by fluorescence spectroscopy
T2 sequence (Q06124 whole entry): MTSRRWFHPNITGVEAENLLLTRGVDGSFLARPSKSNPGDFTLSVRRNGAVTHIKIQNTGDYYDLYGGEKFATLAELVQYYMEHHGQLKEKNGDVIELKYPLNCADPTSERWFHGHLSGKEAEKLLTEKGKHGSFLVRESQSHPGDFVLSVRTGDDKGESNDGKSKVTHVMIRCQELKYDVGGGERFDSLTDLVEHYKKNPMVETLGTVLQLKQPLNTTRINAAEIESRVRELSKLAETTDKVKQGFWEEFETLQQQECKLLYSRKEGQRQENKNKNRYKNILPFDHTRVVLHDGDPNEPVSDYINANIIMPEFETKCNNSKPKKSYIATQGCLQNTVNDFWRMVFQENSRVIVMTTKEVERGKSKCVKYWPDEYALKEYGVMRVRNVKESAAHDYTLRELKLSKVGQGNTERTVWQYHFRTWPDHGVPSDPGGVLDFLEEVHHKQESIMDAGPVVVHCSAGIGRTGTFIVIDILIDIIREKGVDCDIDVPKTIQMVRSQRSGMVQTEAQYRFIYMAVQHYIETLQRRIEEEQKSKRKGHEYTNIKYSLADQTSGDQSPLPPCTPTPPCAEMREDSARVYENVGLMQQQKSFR

Trachea = assay: Reversal of keratinization in vitamin A-deficient hamster trachea after 10 days by TOC assay; type: functional, tissue-based; details: Cricetinae, 240 h
Mus musculus = assay: Inhibition of TPA-induced ornithine decarboxylase in mouse dorsal epidermis applied topically after 1 hr; type: functional
KG-1 [17] = assay: Inhibition of cell proliferation of KG1 cells; type: functional, cell-based; details: Homo sapiens; procedure, shortened: as §2
HL60R = assay: Induction of apoptosis in tran-RA-resistant HL60R cells at 1 uM after 24 hrs; type: functional; details: Homo sapiens
F9 = assay: Induction of terminal differentiation in mouse F9 cells assessed by measuring secreted plasminogen activator activity after 3 days; type: functional, cell-based; details: F9, 72 h, read-out: IC50 (the source's name)

Chain of Receptor-type tyrosine-protein phosphatase C, CD45 (Homo sapiens) (P08575 whole entry, looked up): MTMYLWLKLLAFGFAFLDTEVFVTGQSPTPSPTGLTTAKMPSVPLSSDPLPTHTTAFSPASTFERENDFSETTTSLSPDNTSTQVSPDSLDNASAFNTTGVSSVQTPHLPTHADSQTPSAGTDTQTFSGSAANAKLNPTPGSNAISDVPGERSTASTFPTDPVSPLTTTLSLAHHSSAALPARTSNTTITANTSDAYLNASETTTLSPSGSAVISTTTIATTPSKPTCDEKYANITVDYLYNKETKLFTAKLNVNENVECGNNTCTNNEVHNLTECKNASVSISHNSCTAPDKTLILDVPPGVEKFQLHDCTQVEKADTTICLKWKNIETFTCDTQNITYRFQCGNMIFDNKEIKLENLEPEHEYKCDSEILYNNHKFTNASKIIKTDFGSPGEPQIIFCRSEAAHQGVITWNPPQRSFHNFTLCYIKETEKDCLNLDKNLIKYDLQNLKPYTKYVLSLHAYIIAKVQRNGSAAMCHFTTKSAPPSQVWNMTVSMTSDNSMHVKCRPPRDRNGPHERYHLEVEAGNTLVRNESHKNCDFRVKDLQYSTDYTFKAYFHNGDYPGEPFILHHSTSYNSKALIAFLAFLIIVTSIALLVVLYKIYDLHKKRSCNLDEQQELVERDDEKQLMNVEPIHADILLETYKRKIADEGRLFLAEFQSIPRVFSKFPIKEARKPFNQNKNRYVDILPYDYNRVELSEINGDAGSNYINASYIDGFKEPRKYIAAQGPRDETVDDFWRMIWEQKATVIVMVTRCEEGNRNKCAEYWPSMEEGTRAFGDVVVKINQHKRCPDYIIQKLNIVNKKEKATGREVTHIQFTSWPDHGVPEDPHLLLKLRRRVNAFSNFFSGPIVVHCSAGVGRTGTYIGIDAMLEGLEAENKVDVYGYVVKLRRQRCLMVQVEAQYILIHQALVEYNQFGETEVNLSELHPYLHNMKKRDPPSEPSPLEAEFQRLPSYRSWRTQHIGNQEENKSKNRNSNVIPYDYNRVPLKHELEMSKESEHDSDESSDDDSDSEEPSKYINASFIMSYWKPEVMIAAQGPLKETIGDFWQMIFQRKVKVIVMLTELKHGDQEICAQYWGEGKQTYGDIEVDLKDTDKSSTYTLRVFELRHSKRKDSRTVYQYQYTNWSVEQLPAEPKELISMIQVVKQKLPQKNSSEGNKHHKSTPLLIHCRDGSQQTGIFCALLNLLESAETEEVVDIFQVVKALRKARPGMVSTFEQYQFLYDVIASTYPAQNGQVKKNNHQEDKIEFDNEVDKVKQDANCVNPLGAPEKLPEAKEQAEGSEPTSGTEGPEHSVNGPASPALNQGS

SMILES | inhibition at 1 µM [1] | inhibition at 5 µM (KG-1 [2]) | inhibition at 1 µM (MDA-MB-231 [3]) | inhibition at 1 µM (KG-1 [4]) | IC50 [5] | Activity (KG-1 [6]) | Activity (KG-1 [7]) | IC50 (MDA-MB-231 [8]) | inhibition at 1 µM (DU-145 [9]) | IC50 (DU-145 [10]) | IC50 (KG-1 [11]) | inhibition at 0.5 µM [14] | also measured
O=CC(=O)/C=C/c1ccc(-c2ccc(O)c(C34CC5CC(CC(C5)C3)C4)c2)c(Cl)c1 | 7% | 38% | 0% | 11% | 7 µM | 6% | 5% | 14 µM | 0% | 7.8 µM | 10 µM |  | 
O=C(O)/C=C/c1ccc(-c2ccc(O)c(C34CC5CC(CC(C5)C3)C4)c2)cc1 [ADAROTENE] |  |  |  |  |  |  |  |  |  |  |  | 90% | IC50 [12]: 0.1 µM; inhibition [13]: 84%
CCOP(=O)(O)/C=C/c1ccc(-c2ccc(O)c(C34CC5CC(CC(C5)C3)C4)c2)c(Cl)c1 | 2% | 0% | 3% | 0% | > 5 µM | 0% | 0% | > 5 µM | 3% | > 5 µM | > 5 µM |  | 
O=C1NC(=O)/C(=C/C=C/c2ccc(-c3ccc(O)c(C45CC6CC(CC(C6)C4)C5)c3)c(Cl)c2)S1 | 2% | 2% | 0% | 0% | 23 µM | 2% | 2% | 24 µM | 0% | 15 µM |  |  | Activity [15]: 69%
Oc1ccc(-c2ccc(-c3nnn[nH]3)cc2Cl)cc1C12CC3CC(CC(C3)C1)C2 | 3% | 21% | 0% | 13% | 14 µM | 2% | 2% | 71 µM | 0% | 52 µM | > 5 µM |  | inhibition [13]: 46%; IC50 [16]: 1.3 µM
CC(=O)NCCCOc1cc(/C=C/C(=O)O)ccc1-c1ccc(O)c(C23CC4CC(CC(C4)C2)C3)c1 |  |  |  |  |  |  |  |  |  |  |  |  | Activity [15]: 72%
CC1=C(/C=C/C(C)=C/C=C/C(C)=C/C(=O)O)C(C)(C)CCC1 [TRETINOIN] |  |  |  |  |  |  |  |  |  |  |  | 10% | IC50 [12]: > 0.5 µM; IC50 (Trachea): 0.01 nM; ID50 (Mus musculus): 0.19 nmol
Oc1ccc(-c2ccc(/C=C/c3nnn[nH]3)cc2Cl)cc1C12CC3CC(CC(C3)C1)C2 | 3% | 31% | 0% | 0% | 16 µM | 12% | 10% | 21 µM | 0% | 14 µM | 13 µM |  | 
OB(O)/C=C/c1ccc(-c2ccc(O)c(C34CC5CC(CC(C5)C3)C4)c2)c(Cl)c1 | 0% | 0% | 3% | 0% | 7.2 µM | 4% | 4% | 19 µM | 2% | 7 µM | > 5 µM |  | IC50 (KG-1 [17]): > 5 µM; Activity [15]: 0%
O=C(O)c1ccc2ccc(-c3ccc(O)c(C45CC6CC(CC(C6)C4)C5)c3)cc2c1 |  |  |  |  |  |  |  |  |  |  |  | 15% | IC50 [12]: > 0.5 µM; Activity (HL60R): inactive
CC1(C)CCC(C)(C)c2cc(-c3ccc(/C=C/C(=O)O)cc3)ccc21 |  |  |  |  |  |  |  |  |  |  |  |  | IC50 (Trachea): 0.32 nM; ID50 (Mus musculus): 7.5 nmol; EC50 (F9): 0.0003 µM
O=C(/C=C/c1ccc(-c2ccc(O)c(C34CC5CC(CC(C5)C3)C4)c2)c(Cl)c1)NO | 6% | 0% | 4% | 0% | 9 µM | 4% |  | 6.3 µM | 7% | 3.5 µM | > 5 µM |  | IC50 (KG-1 [17]): > 5 µM; Activity [15]: 7%
Oc1ccc2cc(-c3ccc(O)c(C45CC6CC(CC(C6)C4)C5)c3)ccc2c1 |  |  |  |  |  |  |  |  |  |  |  | 15% | IC50 [12]: > 0.5 µM
CC1(C)CCC(C)(C)c2cc(-c3ccc4cc(C(=O)O)ccc4c3)ccc21 |  |  |  |  |  |  |  |  |  |  |  |  | IC50 (Trachea): 0.007 nM; ID50 (Mus musculus): 2 nmol; EC50 (F9): 0.001 µM
O=C(O)c1ccc2c(Cl)c(-c3ccc(O)c(C45CC6CC(CC(C6)C4)C5)c3)ccc2c1 |  |  |  |  |  |  |  |  |  |  |  | 45% | IC50 [12]: 0.5 µM
N#CC(C#N)=Cc1ccc(-c2ccc(O)c(C34CC5CC(CC(C5)C3)C4)c2)c(Cl)c1 | 0% | 0% | 0% | 0% | > 10 µM | 3% | 0% | > 10 µM | 4% | > 10 µM | > 5 µM |  | IC50 (KG-1 [17]): > 5 µM
Cc1c(-c2ccc3c(c2)C(C)(C)CCC3(C)C)ccc2cc(C(=O)O)ccc12 |  |  |  |  |  |  |  |  |  |  |  |  | IC50 (Trachea): 0.08 nM; ID50 (Mus musculus): 66 nmol; EC50 (F9): 0.003 µM
CC1(C)CCC(C)(C)c2cc(/C(=N\O)c3ccc4cc(C(=O)O)ccc4c3)ccc21 |  |  |  |  |  |  |  |  |  |  |  | 30% | 
Cc1c(-c2ccc(O)c(C34CC5CC(CC(C5)C3)C4)c2)ccc2cc(C(=O)O)ccc12 |  |  |  |  |  | 73% |  |  |  |  |  |  | Activity at 1 µM (KG-1 [7]; Homo sapiens, KG-1, 48 h): 51%
